Results published in ChEMBL document CHEMBL3352359, “Cycloartane triterpenoids and their glycosides from the rhizomes of Cimicifuga foetida” (J Nat Prod, 2014).

What was measured:
Assay type in all cases: functional, cell-based
[1] = tested on: HeLa; test: Cytotoxicity against human HeLa cells after 48 hrs by MTT assay
Method in brief: (§1)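 Adherent cells grown in DMEM with 10% FBS at 37 °C under 5% CO2. Cells were seeded in 96-well plates and left 12 h to attach, then exposed in triplicate to a range of compound concentrations for 48 h, with cisplatin as positive control. MTT read-out was absorbance at 570 nm (reference 630 nm). IC50 was derived by the Reed–Muench method.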

[2] = tested on: MCF7; test: Cytotoxicity against human MCF7 cells after 48 hrs by MTT assay; details: MCF7, 48 h; method in brief: as §1
[3] = Cytotoxicity against human SMMC-7721 cells after 48 hrs by MTT assay; details: SMMC-7721, 48 h; method in brief: as §1
[4] = Cytotoxicity against human H460 cells after 48 hrs by MTT assay; details: NCI-H460, 48 h; method in brief: as §1
[5] = Cytotoxicity against human HL60 cells after 48 hrs by MTT assay; details: HL-60, 48 h
Method in brief: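 HL-60 suspension cells were grown in DMEM with 10% FBS at 37 °C under 5% CO2. They were seeded at 1 × 10^5 cells/mL in 96-well plates just before compound addition, then exposed in triplicate to graded concentrations for 48 h, with cisplatin as positive control. MTT absorbance was read at 570 nm against 630 nm reference. IC50 was calculated by the Reed–Muench method.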

| Structure (SMILES) | IC50 [1] | IC50 [2] | IC50 [3] | IC50 [4] | IC50 [5] |
| --- | --- | --- | --- | --- | --- |
| C[C@H](CC(=O)[C@H](O)C(C)(C)O)[C@H]1C(=O)C[C@@]2(C)C3=CC[C@H]4C(C)(C)[C@@H](O[C@@H]5OC[C@@H](O)[C@H](O)[C@H]5O)CC[C@@]4(O)CC3=CC[C@]12C | > 10 µM | > 10 µM | > 10 µM | > 10 µM | > 10 µM |
| CC(=O)O[C@@H]1C[C@@]23C[C@@]24CC[C@H](O[C@@H]2OC[C@@H](O)[C@H](O)[C@H]2O)C(C)(C)[C@@H]4CC[C@H]3[C@]2(C)C[C@@H]3O[C@@]4(C[C@@H](C)[C@@H]3[C@@]12C)OC[C@]1(C)O[C@H]41 | > 10 µM | > 10 µM | > 10 µM | > 10 µM | > 10 µM |
| C[C@H](CC(=O)[C@H](O)C(C)(C)O)[C@H]1C(=O)C[C@@]2(C)C3=CC[C@H]4C(C)(C)[C@@H](O[C@@H]5OC[C@@H](O)[C@H](O)[C@H]5O)CC[C@]4(O)CC3=CC[C@]12C | > 10 µM | > 10 µM | > 10 µM | > 10 µM | > 10 µM |
| CC(=O)O[C@@H]1C[C@@]23C[C@@]24CC[C@H](O[C@@H]2OC[C@@H](O)[C@H](O)[C@H]2O)C(C)(C)[C@@H]4CC[C@H]3[C@]2(C)[C@@H](O)[C@]34O[C@H](C[C@@H](C)[C@@H]3[C@@]12C)[C@@H](C(C)(C)O)O4 | > 10 µM | > 10 µM | > 10 µM | > 10 µM | > 10 µM |
| CC(=O)O[C@@H]1C[C@@]23C[C@@]24CC[C@H](O[C@@H]2OC[C@@H](O)[C@H](O)[C@H]2O)C(C)(C)[C@@H]4CC[C@H]3[C@]2(C)C[C@@H]3OC(C(O)C(C)(C)O)=C[C@@H](C)[C@@H]3[C@@]12C (stereo not given in full) | > 10 µM | > 10 µM | > 10 µM | > 10 µM | > 10 µM |
| C[C@H](CC(=O)[C@@H]1OC1(C)C)[C@H]1C(=O)C[C@@]2(C)C3=CC[C@H]4C(C)(C)[C@@H](O[C@@H]5OC[C@@H](O)[C@H](O)[C@H]5O)CC[C@]4(O)CC3=CC[C@]12C | > 10 µM | > 10 µM | > 10 µM | > 10 µM | > 10 µM |
| C[C@H](CC(=O)[C@H](O)C(C)(C)O)[C@H]1C(=O)C[C@@]2(C)C3=CC[C@@H]4C(=CC[C@H](O)C4(C)C)CC3=CC[C@]12C | > 10 µM | > 10 µM | > 10 µM | > 10 µM | > 10 µM |
| CC(=O)O[C@@H]1C[C@@]23C[C@@]24CC[C@H](O[C@@H]2OC[C@@H](O)[C@H](O)[C@H]2O)C(C)(C)[C@@H]4CC[C@H]3[C@]2(C)C[C@@H]3O[C@](O)(C(=O)C(C)C)C[C@@H](C)[C@@H]3[C@@]12C | > 10 µM | > 10 µM | > 10 µM | > 10 µM | > 10 µM |
| CC(=O)O[C@@H]1[C@@H](O)[C@H](O[C@H]2CC[C@]34C[C@]35CC[C@]3(C)[C@H]6[C@H](C)C[C@H]7O[C@@]6(O[C@@H]7C(C)(C)OC(C)=O)[C@H](O)[C@@]3(C)[C@@H]5CC[C@H]4C2(C)C)OC[C@H]1O | > 10 µM | > 10 µM | 5.5 µM | > 10 µM | > 10 µM |
| C[C@@H]1C[C@H]2O[C@@]3(O[C@@H]2C(C)(C)O)[C@H](O)[C@@]2(C)[C@@H]4CC[C@H]5C(C)(C)[C@@H](O[C@@H]6OC[C@@H](O)[C@H](O)[C@H]6O)CC[C@@]56C[C@@]46C[C@@H](O)[C@]2(C)[C@@H]13 | > 10 µM | > 10 µM | > 10 µM | > 10 µM | > 10 µM |
| C[C@H](CC(=O)[C@@H](O)C(C)(C)O)[C@H]1C(=O)C[C@@]2(C)C3=CC[C@@H]4C(=CC[C@H](O)C4(C)C)CC3=CC[C@]12C | > 10 µM | > 10 µM | > 10 µM | > 10 µM | > 10 µM |
| CC(=O)O[C@@H]1CO[C@@H](O[C@H]2CC[C@]34C[C@]35CC[C@]3(C)[C@H]6[C@H](C)C[C@H]7O[C@@]6(O[C@@H]7C(C)(C)OC(C)=O)[C@H](O)[C@@]3(C)[C@@H]5CC[C@H]4C2(C)C)[C@H](O)[C@H]1O | > 10 µM | > 10 µM | 6.3 µM | > 10 µM | > 10 µM |
| CC(=O)O[C@@H]1C[C@@]23C[C@@]24CC[C@H](O[C@@H]2OC[C@@H](O)[C@H](O)[C@H]2O)C(C)(C)[C@@H]4CC[C@H]3[C@]2(C)C[C@@H]3O[C@]4(C[C@@H](C)[C@@H]3[C@@]12C)O[C@H](O)[C@@]1(C)O[C@@H]41 [ACTEIN] | > 10 µM | > 10 µM | > 10 µM | > 10 µM | > 10 µM |
| C=C(C)[C@@H](O)C(=O)C[C@@H](C)[C@H]1C(=O)C[C@@]2(C)C3=CC[C@H]4C(C)(C)[C@@H](O[C@@H]5OC[C@@H](O)[C@H](O)[C@H]5O)CC[C@@]45C[C@]35[C@@H](O)C[C@]12C | > 10 µM | > 10 µM | > 10 µM | > 10 µM | > 10 µM |
| CC(=O)O[C@@H]1C[C@@]23C[C@@]24CC[C@H](O[C@@H]2OC[C@@H](O)[C@H](O)[C@H]2O)C(C)(C)[C@@H]4CC[C@H]3[C@]2(C)C[C@@H]3O[C@]4(O)[C@H](OC(C)(C)[C@@H]4O)[C@@H](C)[C@@H]3[C@@]12C | > 10 µM | > 10 µM | > 10 µM | > 10 µM | > 10 µM |
| C[C@H](CC(=O)[C@@H]1OC1(C)C)[C@H]1C(=O)C[C@@]2(C)C3=CC[C@H]4C(C)(C)[C@@H](O[C@@H]5OC[C@@H](O)[C@H](O)[C@H]5O)CC[C@@]4(O)CC3=CC[C@]12C | > 10 µM | > 10 µM | > 10 µM | > 10 µM | > 10 µM |
